HUVEC prolif 384 = inhibitors of HUVEC proliferation, primary screen, cell-based, 384-well | AID 648, 2007 | 86,000 compounds, 1.1% hits | CellTiter-Glo luminescence, 72 h; active compounds read low | viability, % at 10 µM (by protocol);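 active = viability at or below 30%; inactive = viability above 30%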
PTK2B oligo ant = antagonists of Pyk2 self-association, primary screen, Q293 cells, FERM NanoBiT luminescence, HTS. Protein-tyrosine kinase 2-beta (Homo sapiens), Q14289. active compounds read low. z-score (the deposit names both 25 µM and 10 µM). 99,000 compounds, 0.83% hits. AID 1347419, 2020;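 active = Z-score of -3 or lower, scaled per plate to the spread of control and sample wells; inactive = z-score above -3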;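 note: negative z-score means lost luminescence so less FERM oligomerization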
Fibroblast inh = antiproliferative effect on LL 47 fibroblasts – human, LL 47 cells, CellTiter-Glo luminescence, primary screen. LL 47 human lung fibroblast viability, ATP luminescence; active compounds read low. viability, % at 10 µM. 85,000 compounds, 1.1% hits. AID 719, 2007;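 active = viability at or below 50% in the single dose screen; inactive = viability above 50%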;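 note: compound exposure lasted 72 h before the ATP readout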
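Material: human LL 47 lung fibroblast cells; quantity: 1,150 cells/well; medium: IMEM plus 15% FBS; doses: 0.1% DMSO in all compound wells; timing: overnight attachment after seeding, then 72 h compound exposure at 37 °C; detection: CellTiter-Glo luminescence; measure: % viability of median cell-only signal; controls: cell-only wells, no compound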
HCT116 PTEN-null = growth suppression of PTEN-null HCT116, primary screen, cell-based, CellTiter-Glo. AID 827, 2007. viability, % at 10 µM. 140,000 compounds, 1.2% hits. HCT116 PTEN-null viability, 60 h; active compounds read low;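 active = viability at or below a set limit, 4 SD under the median of all tested compounds, cut at about 3.7% in these data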;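 note: PTEN knockout HCT116 line with beta catenin targeted HCT116 as companion control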
H69AR growth 86K = proliferation blockers of H69AR lung cancer cells, primary screen, cell-based, human, 86K library; H69AR lung tumor viability, ATP luminescence, 72 h; active compounds read low; viability, % at 10 µM; 85,000 compounds, 6% hits; AID 598, 2007;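 active = viability at or below 40%; inactive = viability above 40%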;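 note: multidrug resistant small cell line overexpressing MRP-1 efflux transporter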
HCT116 bCat-KO = primary screen for growth suppressors in beta-catenin knockout HCT116 cells (colon tumor, human); HCT116 beta-catenin knockout viability, CellTiter-Glo, 60 h; active compounds read low; AID 818, 2007; 140,000 compounds, 1.5% hits; viability, % at 10 µM;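 active = viability at or under a set limit, the compound median less 4 SD, cut at about 6% in these data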
Of the large screens only hits and unclear results are named; the others gave an inactive call. Many of the other results were omitted from the sample, so hits are more common in it than they were.

FC(F)(F)c1cc(-c2ccco2)nc(N2CCN(Cc3ccccc3)CC2)n1	none (no result: HUVEC prolif 384, Fibroblast inh, H69AR growth 86K)
c1ccc(-c2nc(NCc3cccnc3)c3oc4ccccc4c3n2)cc1	H69AR growth 86K 38
CCc1cccc(NC(=O)CSC2=NS(=O)(=O)c3ccccc32)c1	Fibroblast inh 49.6, H69AR growth 86K 3.5 (no result: PTK2B oligo ant)
COc1ccc(-c2csc(Nc3ncccc3C)n2)cc1OC	none
CCOC(=O)c1[nH]c(C)c(C(=O)OC(C)C(=O)Nc2ncc(Cl)cc2Cl)c1C (stereo unspecified)	H69AR growth 86K 25.7
Cn1c(SCC(=O)Nc2ccc3nc(SCC(=O)N4CCCC4)sc3c2)nnc1-c1ccc(N)cc1	none (no result: HUVEC prolif 384, Fibroblast inh, H69AR growth 86K)
COC(=O)C(C(=O)OC)C(C[N+](=O)[O-])c1ccc(O)c(OC)c1 (stereo unspecified)	none (no result: HUVEC prolif 384, PTK2B oligo ant, Fibroblast inh, H69AR growth 86K)
Cc1[nH][nH]c(=O)c1C(c1ccc(-c2ccc(Cl)c(Cl)c2)o1)c1c(C)[nH][nH]c1=O	H69AR growth 86K 29.5
CC(C)N1CC=C2C(C#N)=C(N)C(C#N)(C#N)C(c3ccccc3)C2C1 (stereo unspecified)	none (no result: HUVEC prolif 384, Fibroblast inh, H69AR growth 86K)
CC(=O)c1cc(C#N)c(Oc2ccc(Cl)cc2Cl)nc1C	none (no result: HUVEC prolif 384, Fibroblast inh, HCT116 PTEN-null, H69AR growth 86K, HCT116 bCat-KO)
Cn1c(=O)c2c3c(sc2n2c(SCC(N)=O)nnc12)CC(C(C)(C)C)CC3 (stereo unspecified)	HCT116 bCat-KO 1.4
COc1ccc(C(=O)NCc2nnc(SCC(=O)Nc3nc4ccc(C)cc4s3)o2)cc1OC	none (no result: HUVEC prolif 384, PTK2B oligo ant, Fibroblast inh, H69AR growth 86K)
O=C(CSc1nnc(-c2ccccc2O)o1)Oc1ccc(OCc2ccccc2)cc1	H69AR growth 86K 27
COc1ccc(-c2cc(C(F)(F)F)n3nc(C(=O)NCc4ccco4)cc3n2)cc1OC	none
CCOc1ccc(-c2nnn(CC(=O)NCc3ccco3)n2)cc1OCC	none
CCCn1nnc(NC(=O)c2cccc(OCC(C)C)c2)n1	H69AR growth 86K 38
Cc1cc(C)nc(Nc2n[nH]c(COc3cccc4ccccc34)n2)n1	H69AR growth 86K 38
Cc1ccc(C(=O)Nc2cc(C(C)C)c(O)c(C(C)C)c2)cc1	none (no result: HUVEC prolif 384, Fibroblast inh, H69AR growth 86K)
CCOc1nc(Nc2ccc(-c3nc4ccccc4o3)cc2)nc(N2CCOCC2)n1	none (no result: PTK2B oligo ant, HCT116 PTEN-null, HCT116 bCat-KO)
CCOC(=O)COc1ccc2nsnc2c1Cl	none
CC1(NC(=S)N(CCO)CCO)CCS(=O)(=O)C1 (stereo unspecified)	none (no result: HUVEC prolif 384, PTK2B oligo ant, Fibroblast inh, H69AR growth 86K)
Cc1cc(SCC#N)n2nc(C)c(-c3ccccc3)c2n1	H69AR growth 86K 26
CCOC(=O)N1CC=C2C(C#N)=C(N)C(C#N)(C#N)[C@H](c3cccs3)C2C1 (stereo partly specified)	H69AR growth 86K 37
N#CC1=C(N)N(c2ccccc2)C(c2cccc([N+](=O)[O-])c2)C1(C#N)C#N (stereo unspecified)	H69AR growth 86K 10.1
CCc1nc(Nc2ccncc2)c2oc3ccccc3c2n1	HCT116 PTEN-null 1.7, HCT116 bCat-KO 2.0
COc1ccc(-c2nc(-c3ccc(NC(=O)c4ccc(Br)o4)cc3)no2)cc1OC	H69AR growth 86K 3.5
Cc1ccccc1-n1ncc2c(SCC(=O)NCc3cccs3)ncnc21	H69AR growth 86K 28
COCCN1C(=O)c2oc3cc(C)c(C)cc3c(=O)c2C1c1cccc(O)c1 (stereo unspecified)	none (no result: HCT116 PTEN-null, HCT116 bCat-KO)
COn1c(C)c(C(C)=O)c2c3nonc3ccc21	H69AR growth 86K 33
CCOC(=O)c1cc2c(ccn2-c2ccc(F)cc2)n1CC(=O)N1CCN(C(=O)c2ccco2)CC1	Fibroblast inh 49, H69AR growth 86K 22
CCCOc1ccc([C@@H]2C3CN(C(=O)OCC)CC=C3C(C#N)=C(N)C2(C#N)C#N)cc1OC (stereo partly specified)	none
COc1ccc(/C=N/NC(=O)CCc2c(C)n[nH]c2C)cc1O	none
O=C(Nc1ccc2nc(-c3cccnc3)[nH]c2c1)c1ccccc1F	H69AR growth 86K 34.1
COc1ccc(NC(=O)C2CCN(S(=O)(=O)c3ccc(Br)s3)CC2)cc1OC	none (no result: HUVEC prolif 384, PTK2B oligo ant, Fibroblast inh, H69AR growth 86K)
C=C(C)COc1ccc(-c2nc(N)ncc2Oc2ccccc2OCC)c(O)c1	PTK2B oligo ant -4.5
COc1ccc(OC)c(-c2cc(C(=O)Nc3cccc(Cl)c3)no2)c1	H69AR growth 86K 33.9
COc1ccccc1-c1c(C)nn2c(N3CCN(Cc4ccccc4)CC3)cc(C)nc12	none (no result: PTK2B oligo ant)
Cc1ccc(S(=O)(=O)N2CCN=C2c2ccccc2)cc1C	none
COc1cccc(C(=O)c2sc(NC(C)C)nc2N)c1	Fibroblast inh 43, HCT116 bCat-KO 4.9
CCOC(=O)COc1ccc(S(=O)(=O)NCc2cccnc2)cc1	none
COC(=O)COc1ccc(S(=O)(=O)NCc2ccncc2)cc1	HCT116 bCat-KO 1.1

Assay outcomes deposited in PubChem by several laboratories.
